Test results reported in ChEMBL document CHEMBL1138345, “Scouting human A3 adenosine receptor antagonist binding mode using a molecular simplification approach: from triazoloquinoxaline to a pyrimidine skeleton as a key study” (J Med Chem, 2007).

What was measured:
[1] = molecular target: T1, Adenosine receptor A1 (Homo sapiens) (UniProt P30542); test: Displacement of [3H]DPCPX from human adenosine A1 receptor expressed in CHO cell membranes at 1 uM
T1 sequence (whole entry): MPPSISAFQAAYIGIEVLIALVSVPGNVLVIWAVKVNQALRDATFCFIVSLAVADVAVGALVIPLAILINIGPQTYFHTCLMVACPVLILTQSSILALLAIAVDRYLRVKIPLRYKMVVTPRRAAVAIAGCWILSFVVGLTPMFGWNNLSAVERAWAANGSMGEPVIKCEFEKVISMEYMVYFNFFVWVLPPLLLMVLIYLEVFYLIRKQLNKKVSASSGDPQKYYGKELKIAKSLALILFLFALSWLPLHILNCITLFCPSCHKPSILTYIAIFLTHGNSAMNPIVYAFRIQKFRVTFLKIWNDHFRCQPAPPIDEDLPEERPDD
Procedure, shortened: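 hA1 CHO membranes (50 µg protein) with 1 nM [³H]DPCPX in 50 mM Tris HCl pH 7.4, 120 min at 25 °C; nonspecific binding with 10 µM CHA; glass-fiber filtration, scintillation counting; % inhibition at 1 µM test compound.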

[2] = molecular target: Adenosine receptor A2a (Homo sapiens) (UniProt P29274); test: Displacement of [3H]ZM-241385 from human adenosine A2A receptor expressed in CHO cell membranes at 1 uM
Chain of Adenosine receptor A2a (Homo sapiens) (P29274 whole entry): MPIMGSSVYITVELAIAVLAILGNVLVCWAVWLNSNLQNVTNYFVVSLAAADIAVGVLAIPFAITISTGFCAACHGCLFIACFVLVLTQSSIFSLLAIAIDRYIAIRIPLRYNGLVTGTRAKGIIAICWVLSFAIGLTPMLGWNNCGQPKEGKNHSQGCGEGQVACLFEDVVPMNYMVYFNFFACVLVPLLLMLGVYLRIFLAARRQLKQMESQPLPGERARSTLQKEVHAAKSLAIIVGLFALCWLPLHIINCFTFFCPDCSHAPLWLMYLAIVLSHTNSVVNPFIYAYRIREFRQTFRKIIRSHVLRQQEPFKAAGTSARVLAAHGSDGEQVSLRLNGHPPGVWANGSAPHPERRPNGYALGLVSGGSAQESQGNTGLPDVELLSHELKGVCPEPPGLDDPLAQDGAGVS
Procedure, shortened: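 Binding of 1 nM [³H]ZM-241385 to hA2A CHO membranes (50 µg protein) in 50 mM Tris HCl, 10 mM MgCl₂, pH 7.4, 60 min at 4 °C; nonspecific binding with 1 µM ZM-241385; filtration and counting; % inhibition at 1 µM test compound.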

[3] = molecular target: T2, Adenosine receptor A2b (Homo sapiens) (UniProt P29275); test: Antagonist activity at human adenosine A2B receptor expressed in CHO cells assessed as inhibition of NECA-stimulated cAMP levels at 1 uM; assay type: functional, cell-based
T2 sequence (whole entry): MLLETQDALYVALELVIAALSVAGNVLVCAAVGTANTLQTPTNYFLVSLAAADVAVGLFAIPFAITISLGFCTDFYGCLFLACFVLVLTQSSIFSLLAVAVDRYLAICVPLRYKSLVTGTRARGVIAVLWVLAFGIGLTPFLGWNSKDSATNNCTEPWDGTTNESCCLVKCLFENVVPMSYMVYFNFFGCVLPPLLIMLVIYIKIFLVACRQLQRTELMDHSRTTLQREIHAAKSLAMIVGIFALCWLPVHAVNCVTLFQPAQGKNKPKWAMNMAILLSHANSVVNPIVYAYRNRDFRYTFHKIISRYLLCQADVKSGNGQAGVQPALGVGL
Procedure, shortened: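 Stably transfected hA2B CHO cells, 1 × 10⁶ cells/assay, preincubated 10 min at 37 °C, pH 7.4, with adenosine deaminase 2 IU/ml and Ro 20-1724 as phosphodiesterase inhibitor. Stimulated by 200 nM NECA; test compound at 1 µM. Stopped with cold 6% TCA; cAMP measured by [³H]cAMP competition protein binding with beef adrenal binding protein. Reported as % inhibition.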

[4] = molecular target: T3, Adenosine receptor A3 (Homo sapiens) (UniProt P0DMS8); test: Displacement of [125I]ABMECA from human adenosine A3 receptor expressed in CHO cell membranes at 1 uM
T3 sequence (whole entry): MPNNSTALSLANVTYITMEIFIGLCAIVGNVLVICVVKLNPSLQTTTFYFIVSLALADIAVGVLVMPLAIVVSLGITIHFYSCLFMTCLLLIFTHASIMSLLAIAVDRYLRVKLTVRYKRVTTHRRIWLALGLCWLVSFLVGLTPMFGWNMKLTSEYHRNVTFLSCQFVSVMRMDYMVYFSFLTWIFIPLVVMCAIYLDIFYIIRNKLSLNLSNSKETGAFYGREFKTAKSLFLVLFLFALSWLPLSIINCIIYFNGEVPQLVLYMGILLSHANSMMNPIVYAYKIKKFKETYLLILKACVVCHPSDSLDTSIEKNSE
Procedure, shortened: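 Competition at hA3 CHO membranes (50 µg protein) against 0.5 nM [¹²⁵I]AB-MECA, Tris HCl/MgCl₂/EDTA buffer pH 7.4, 120 min at 4 °C; nonspecific binding with 1 µM AB-MECA; test compound at 1 µM; % inhibition of binding.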

Adenosine receptor A3 [5] = molecular target: T4, Adenosine receptor A3 (Homo sapiens, UniProt P0DMS8); test: Displacement of [125I]ABMECA from human adenosine A3 receptor expressed in CHO cell membranes
T4 sequence (P0DMS8 whole entry): T3 sequence (whole entry)
Procedure, shortened: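 hA3 CHO membranes, 50 µg protein, with 0.5 nM [¹²⁵I]AB-MECA in 50 mM Tris HCl, 10 mM MgCl₂, 1 mM EDTA, pH 7.4. At least 6–8 ligand concentrations, 120 min at 4 °C. Nonspecific binding with 1 µM AB-MECA. Filtration, counting. Ki via Cheng–Prusoff from IC50; means ± SEM of four assays, each in duplicate.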

Adenosine receptor A3 [6] = molecular target: T4, Adenosine receptor A3; test: Activity at human adenosine A3 receptor expressed in CHO cells assessed as antagonism of Cl-IB-MECA-inhibited cAMP production; assay type: functional, cell-based
Procedure, shortened: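 CHO cells stably expressing hA3, washed, trypsinized, 1 × 10⁶ cells/assay, preincubated 10 min at 37 °C in buffered salt–glucose medium (pH 7.4) with adenosine deaminase 2 IU/ml and Ro 20-1724. Forskolin 1 µM plus Cl-IB-MECA 100 nM. Stopped with cold 6% TCA, ether-extracted, cAMP by [³H]cAMP competition protein binding. IC50 from sigmoid nonlinear regression; means ± SEM of four experiments.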

Row | SMILES | Activity [1] [%] | Activity [2] [%] | inhibition [3] [%] | Activity [4] [%] | Ki (Adenosine receptor A3 [5]) [nM] | IC50 (Adenosine receptor A3 [6]) [nM]
1 | COc1ccc(NC(=O)c2ccnc(N)n2)cc1 | 3 | 6 | 3 | 15 |  | 
2 | Cc1ccc(NC(=O)c2[nH]c(=O)nc3ccccc23)cc1 |  |  |  |  | 26.7 | 
3 | O=C(Nc1ccccc1)c1[nH]c(=O)nc2ccccc12 |  |  |  |  | 50 | 238
4 | O=C(Nc1nc(C(=O)Nc2ccccc2)c2ccccc2n1)c1ccccc1 | 7 | 10 | 3 |  | 182 | 
5 | O=C(Nc1ccccc1)c1cc(=O)[nH]c2ccccc12 | 1 | 1 | 2 | 38 |  | 
6 | COc1ccc(NC(=O)c2cc(=O)[nH]c3ccccc23)cc1 | 4 | 1 | 3 | 26 |  | 
7 | O=C(Nc1ccc(Br)cc1)c1[nH]c(=O)nc2ccccc12 |  |  |  |  | 27.2 | 
8 | Cc1ccc(NC(=O)c2nc(=O)[nH]c3ccccc23)cc1 | 21 | 2 | 2 |  |  | 
9 | COc1ccc(NC(=O)c2cc(N)nc3ccccc23)cc1 | 2 | 3 | 3 | 1 |  | 
10 | O=C(Nc1ccc(Br)cc1)c1nc(=O)[nH]c2ccccc12 | 3 | 1 | 2 |  |  | 
11 | COc1ccc(NC(=O)c2nc(=O)[nH]c3ccccc23)cc1 | 4 | 1 | 9 |  |  | 
12 | COc1ccc(NC(=O)c2ccnc(N(C(=O)c3ccccc3)C(=O)c3ccccc3)n2)cc1 | 5 | 1 | 3 | 14 |  | 
13 | COc1ccc(NC(=O)c2ccnc(NC(=O)c3ccccc3)n2)cc1 | 6 | 6 | 2 | 22 |  | 
14 | COc1ccc(NC(=O)c2[nH]c(=O)nc3ccccc23)cc1 |  |  |  |  | 19.5 | 125
15 | Nc1nc(C(=O)NC2CCCCC2)c2ccccc2n1 | 2 | 3 | 1 | 21 |  | 

More lines, now with the values ahead:

Row | Activity [1] [%] | Activity [2] [%] | inhibition [3] [%] | Activity [4] [%] | Ki (Adenosine receptor A3 [5]) [nM] | IC50 (Adenosine receptor A3 [6]) [nM] | SMILES
16 | 1 | 2 | 5 | 6 |  |  | Nc1cc(C(=O)Nc2ccccc2)c2ccccc2n1
17 | 22 | 1 | 4 |  |  |  | O=C(Nc1ccccc1)c1nc(=O)[nH]c2ccccc12
18 | 40 | 17 | 5 |  | 350 |  | Nc1nc(C(=O)Nc2ccccc2)c2ccccc2n1
19 | 8 | 6 | 23 |  | 87.5 |  | COc1ccc(NC(=O)c2nc(N)nc3ccccc23)cc1
20 | 1 | 1 | 2 |  | 550 |  | Nc1nc(C(=O)Nc2ccc(Br)cc2)c2ccccc2n1
21 | 3 | 5 | 4 |  | 98.3 |  | Cc1ccc(NC(=O)c2nc(N)nc3ccccc23)cc1
22 | 25 | 7 | 5 |  | 25.3 | 140 | CC(=O)Nc1nc(C(=O)Nc2ccccc2)c2ccccc2n1
